The source made the active and inactive calls. The rule behind the calls is not given here.
Key:
dengue virus type 2 [1] = test: Antiviral activity against DENV2 16681 infected in African green monkey Vero E6 cells assessed as reduction in virus induced cytopathic effect measured after 96 hrs by reverse phase contrast microscopy; assay type: functional, organism-based; conditions: Vero C1008
How it was run: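 Vero E6 cells in DMEM infected with DENV2 16681 at MOI 0.01, compound added immediately (screen at 10 μM, then 0, 0.1, 1, 10 μM). Photographed 96 h post infection by phase-contrast microscopy. CPE reduction scored qualitatively (−, +, ++, +++).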

dengue virus type 2 [2] = test: Antiviral activity against DENV2 16681 infected in African green monkey Vero E6 cells assessed as inhibitory rate of NS4B positive cells at 10 uM measured after 96 hrs incubation by DAPI staining based immunofluorescence method; assay type: functional; conditions: Dengue virus, 16681, Vero C1008, 96 h
How it was run: (§1)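 Vero E6 cells in DMEM infected with DENV2 strain 16681 at MOI 0.01, treated at once with compound (0, 0.1, 1, 10 μM), 96 h. Immunofluorescence with anti-NS4B antibody and DAPI counterstain. Infectivity taken as NS4B-positive cells over DAPI-stained total cells. Inhibitory rate = (1 − NS4B-positive % treated infected / NS4B-positive % mock-treated infected) × 100.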

[3] = Therapeutic index, ratio of CC50 for African green monkey Vero E6 cells to IC50 for DENV2 16681 infected in African green monkey Vero E6 cells; assay type: toxicity, Vero C1008; conditions: read-out: Ratio CC50/IC50
How it was run: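 TI = CC50/IC50. CC50 comes from the Vero E6 MTT survival test. IC50 comes from the NS4B-positive cell fraction by immunofluorescence in DENV2 16681-infected Vero E6 cells (MOI 0.01, 96 h, 0–10 μM).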

Vero C1008 = test: Cytotoxicity against African green monkey Vero E6 cells assessed as reduction in survival rate measured after 48 hrs by MTT assay; assay type: cell-based; conditions: chlorocebus sabaeus, vero c1008, 48 h
How it was run: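 MTT viability test on Vero E6 cells in DMEM over a range of compound concentrations. CC50 calculated from survival of treated cells relative to mock cells.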

dengue virus type 2 [4] = test: Antiviral activity against DENV2 16681 infected in African green monkey Vero E6 cells assessed as reduction in virus induced cytopathic effect at 10 uM measured after 96 hrs by reverse phase contrast microscopy; assay type: functional, organism-based; conditions: Vero C1008
How it was run: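 Vero E6 cells in supporting DMEM infected with DENV2 strain 16681 (MOI 0.01), then treated immediately with compound at 10 μM. After 96 h incubation, cytopathic effect photographed by reverse phase-contrast microscopy and scored semi-quantitatively (−, +, ++, +++) against infected controls.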

dengue virus type 2 [5] = test: Antiviral activity against DENV2 16681 infected in African green monkey Vero E6 cells assessed as inhibitory rate of NS4B positive cells measured after 96 hrs incubation by DAPI staining based immunofluorescence method; assay type: functional, organism-based; conditions: for IC50: Dengue virus, 16681, Vero C1008, 96 h; for inhibition: Vero C1008
How it was run: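 Vero E6 cells in DMEM, infected with DENV2 strain 16681 at MOI 0.01 and treated with compound (0, 0.1, 1, 10 μM; single 10 μM for screening). After 96 h, immunofluorescence with anti-NS4B antibody and DAPI nuclear counterstain. Infectivity = NS4B-positive cells / DAPI-stained cells. Inhibitory rate = (1 − NS4B-positive % treated / NS4B-positive % mock-treated infected) × 100. IC50 derived from NS4B-positive percentages across concentrations.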

dengue virus type 2 [6] = test: Antiviral activity against DENV2 16681 infected in human A549 cells assessed as reduction in virus induced cytopathic effect at 0.1 to 10 uM measured after 120 hrs post infection by light microscopy; assay type: functional, organism-based
dengue virus type 2 [7] = test: Antiviral activity against DENV2 16681 infected in human A549 cells assessed as inhibitory rate of NS4B positive cells at 0.1 to 10 uM measured after 120 hrs post infection by DAPI staining based immunofluorescence method; assay type: functional, organism-based
dengue virus type 2 [8] = test: Antiviral activity against DENV2 16681 infected in African green monkey Vero E6 cells assessed as inhibitory rate of NS4B positive cells at 1 uM measured after 96 hrs incubation by DAPI staining based immunofluorescence method; assay type: functional; conditions: Dengue virus, 16681, Vero C1008, 96 h; how it was run: as §1

In the case of `CC1(C)[C@@H](O[C@H]2O[C@H](C(=O)N[C@@H](Cc3ccc(O)cc3)C(=O)O)[C@@H](O)[C@H](O)[C@H]2O[C@@H]2O[C@H](C(=O)N[C@@H](Cc3ccc(O)cc3)C(=O)O)[C@@H](O)[C@H](O)[C@H]2O)CC[C@]2(C)[C@H]3C(=O)C=C4[C@@H]5C[C@@](C)(C(=O)N[C@@H](Cc6ccc(O)cc6)C(=O)O)CC[C@]5(C)CC[C@@]4(C)[C@]3(C)CC[C@@H]12`, the inhibition (dengue virus type 2 [1]) is reported as “Dose-dependent effect”, the inhibition at 10 µM (dengue virus type 2 [2]) is reported as 68.5% and the selectivity ratio [3] is reported as > 46.5. For the same compound, the CC50 (Vero C1008) was > 100 µM, the inhibition (dengue virus type 2 [4]) was “Active” and the IC50 (dengue virus type 2 [5]) was 2.2 µM. The inhibition (dengue virus type 2 [5]) was “Dose-dependent effect”.

With `CC[C@H](C)[C@H](NC(=O)[C@H]1O[C@@H](O[C@H]2[C@@H](O[C@H]3CC[C@]4(C)[C@H]5C(=O)C=C6[C@@H]7C[C@@](C)(C(=O)N[C@H](C(=O)O)[C@@H](C)CC)CC[C@]7(C)CC[C@@]6(C)[C@]5(C)CC[C@H]4C3(C)C)O[C@H](C(=O)N[C@H](C(=O)O)[C@@H](C)CC)[C@@H](O)[C@@H]2O)[C@H](O)[C@@H](O)[C@@H]1O)C(=O)O` the inhibition (dengue virus type 2 [1]) was “Dose-dependent effect”, the inhibition at 10 µM (dengue virus type 2 [2]) was 95.7% and the inhibition (dengue virus type 2 [6]) was “Active”. The inhibition (dengue virus type 2 [7]) was “Active”, the selectivity ratio [3] was > 76.3 and the CC50 (Vero C1008) was > 100 µM. For the same compound, the inhibition (dengue virus type 2 [4]) was “Active”, the IC50 (dengue virus type 2 [5]) was 1.3 µM and the inhibition (dengue virus type 2 [5]) was “Dose-dependent effect”. It also gave an inhibition at 1 µM (dengue virus type 2 [8]) of 20.2%.

From ChEMBL document CHEMBL4396972, “Glycyrrhizic acid derivatives as Dengue virus inhibitors” (Bioorg Med Chem Lett, 2019)
